Results reported in paper PMC3206492 (Journal of the American Chemical Society, 2011).

Test system: PBP1b
Assay: In vitro PBP1b transglycosylase assay
Assay type: biochemical, Escherichia coli
Settings: peptide up to 200 μM
Summary of the method: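 E. coli PBP1b glycan polymerization with heptaprenyl lipid II substrate at 4 μM, run with and without test peptide. Peptidoglycan formation was monitored, and IC50 is the peptide concentration giving half-maximal inhibition of PBP1b activity.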

## epilancin 15X
  inhibition of lipid II polymerization at concentrations up to 200 μM: did not demonstrate any inhibitory activity

## lactocin S
  inhibition of lipid II polymerization at concentrations up to 200 μM: did not demonstrate any inhibitory activity

## sublancin
  inhibition of lipid II polymerization at concentrations up to 200 μM: did not inhibit
